These results are taken from ChEMBL document CHEMBL1130789, “Peptidyl human heart chymase inhibitors. 1. Synthesis and inhibitory activity of difluoromethylene ketone derivatives bearing P' binding subsites” (Bioorg Med Chem Lett, 1998).

One experiment addresses T1, Chymase (Homo sapiens, UniProt P23946).
T1 sequence (P23946 whole entry): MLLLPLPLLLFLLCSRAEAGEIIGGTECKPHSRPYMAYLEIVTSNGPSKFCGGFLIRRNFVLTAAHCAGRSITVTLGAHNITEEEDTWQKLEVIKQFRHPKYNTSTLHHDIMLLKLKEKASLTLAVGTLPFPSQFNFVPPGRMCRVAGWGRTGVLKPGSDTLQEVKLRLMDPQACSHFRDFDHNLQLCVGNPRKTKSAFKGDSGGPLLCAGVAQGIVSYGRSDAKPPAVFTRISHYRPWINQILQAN
Kind of experiment: Compound was evaluated for inhibitory activity against human heart chymase (HHC). The essentials: (§1)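 Synthetic chromogenic substrate at 2.5 mM final in 20 mM Tris-HCl pH 7.5 with 2 M KCl. Five inhibitor concentrations were tested, with 10% DMSO in water as the control. The enzyme was added last. A405 minus A650 was read after 2 h at 37 °C. Residual activity was fitted by Easson–Stedman, and Ki = Ki'×Km/(Km+[S]). Mean ± SEM, n = 3 (some n = 2).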

A further experiment has as its target Chymotrypsinogen A (Bos taurus, UniProt P00766). Kind of experiment: Compound was evaluated for inhibitory activity against Chymotrypsinogen. The essentials: as §1
The species entered for another experiment is Bos taurus. As to the kind of experiment: Selectivity ratio of Bovine chymotrypsin (BCT - Ki) to human heart chymase (HHC - Ki).

Non-standard residues stand in square brackets, D forms with d. Residues, ends and D or L forms follow the SMILES beside them. ξ: configuration not given here. *: point of attachment. ξF = NC(Cc1ccccc1)C(=O)O; Boc = CC(C)(C)OC(=O)*; CF3 = FC(F)(F)*

As for `CC(C)[C@H](NC(=O)OC(C)(C)C)C(=O)N1CCC[C@H]1C(=O)NC(Cc1ccccc1)C(=O)C(F)(F)C(=O)NCC(=O)O` (stereo not given in full), the figures for the Ki on Chymase and on Chymotrypsinogen A were 13.1 nM and 2620 nM, respectively. In addition, the Ratio in the experiment listed under Bos taurus stood at 200.
The like results for `CC(C)[C@H](NC(=O)OC(C)(C)C)C(=O)N1CCC[C@H]1C(=O)NC(Cc1ccccc1)C(=O)C(F)(F)C(=O)NC(CC(=O)O)C(=O)O` (stereo not given in full) were, in that order, 1550 nM, above 100000 nM and above 65.
The like results for `CC(C)[C@H](NC(=O)c1ccccc1)C(=O)N1CCC[C@H]1C(=O)NC(Cc1ccccc1)C(=O)C(F)(F)C(=O)Nc1cccc(C(=O)O)c1` (stereo not given in full) were, in that order, 3.1 nM, 275 nM and 88.
The corresponding values for `CC(C)[C@H](NC(=O)OC(C)(C)C)C(=O)N1CCC[C@H]1C(=O)NC(Cc1ccccc1)C(=O)C(F)(F)C(=O)NC(CCC(=O)O)C(=O)O` (stereo not given in full) are 1010 nM, above 100000 nM and above 99.
For `CC(=O)N[C@H](C(=O)N1CCC[C@H]1C(=O)NC(Cc1ccccc1)C(=O)C(F)(F)C(=O)Nc1cccc(C(=O)O)c1)C(C)C` (stereo not given in full), the Ki at Chymase stood at 7.1 nM; on Chymotrypsinogen A, 11 nM. Moreover, the Ratio in the experiment listed under Bos taurus worked out at 2.
Take `CC(C)[C@H](NC(=O)OC(C)(C)C)C(=O)N1CCC[C@H]1C(=O)NC(Cc1ccccc1)C(=O)C(F)(F)C(=O)NCc1ccccc1` (mixture of isomers; form 2) [listing 1 of 2 here]: the Ratio in the experiment filed under Bos taurus was found to be 129.
Turning to `CC(C)[C@H](NC(=O)OC(C)(C)C)C(=O)N1CCC[C@H]1C(=O)NC(Cc1ccccc1)C(=O)C(F)(F)C(=O)NCCC(=O)O` (stereo not given in full), the results for the Ki on Chymase and on Chymotrypsinogen A were 36.4 nM and 2300 nM, respectively. Also, the Ratio in the experiment filed under Bos taurus was 63.
The like results for `CC(C)[C@H](NC(=O)OC(C)(C)C)C(=O)N1CCC[C@H]1C(=O)NC(Cc1ccccc1)C(=O)C(F)(F)C(=O)NCCCC(=O)O` (stereo not given in full) were, in that order, 24 nM, 4430 nM and 185.
For the compound `CC(C)[C@H](NC(=O)OC(C)(C)C)C(=O)N1CCC[C@H]1C(=O)NC(Cc1ccccc1)C(=O)C(F)(F)C(=O)NCc1ccccc1` (mixture of isomers; form 2) [listing 2 of 2 here], the inhibition constant (Ki) amounted to 92.4 nM on Chymase and 11900 nM at Chymotrypsinogen A.
Take `CC(C)[C@H](NC(=O)OC(C)(C)C)C(=O)N1CCC[C@H]1C(=O)NC(Cc1ccccc1)C(=O)C(F)(F)C(=O)N1CCCC1C(=O)O` (stereo not given in full): the Ki at Chymase is 493 nM; at Chymotrypsinogen A it was above 100000 nM. In the experiment filed under Bos taurus, the Ratio was above 203.
The corresponding values for `CC(C)[C@H](NC(=O)OC(C)(C)C)C(=O)N1CCC[C@H]1C(=O)NC(Cc1ccccc1)C(=O)C(F)(F)C(=O)NCC(=O)OCc1ccccc1` (stereo not given in full) are 12.5 nM, 316 nM and 25.
The like results for `CC(C)[C@H](NC(=O)OC(C)(C)C)C(=O)N1CCC[C@H]1C(=O)NC(Cc1ccccc1)C(=O)C(F)(F)C(=O)N(C)Cc1ccccc1` (stereo not given in full) were, in that order, 70.1 nM, 7550 nM and 108.
The like results for `CC(C)[C@H](NC(=O)CCc1ccccc1)C(=O)N1CCC[C@H]1C(=O)NC(Cc1ccccc1)C(=O)C(F)(F)C(=O)Nc1cccc(C(=O)O)c1` (stereo not given in full) were, in that order, 1.3 nM, 19 nM and 15.
Take `CC(NC(=O)C(F)(F)C(=O)C(Cc1ccccc1)NC(=O)[C@@H]1CCCN1C(=O)[C@@H](NC(=O)OC(C)(C)C)C(C)C)C(=O)O` (stereo not given in full): the Ki on Chymase amounted to 65.6 nM; on Chymotrypsinogen A, 54900 nM. Besides, the Ratio in the experiment listed under Bos taurus turned out to be 837.
The like results for `CC(C)[C@H](NC(=O)OC(C)(C)C)C(=O)N1CCC[C@H]1C(=O)NC(Cc1ccccc1)C(=O)C(F)(F)C(=O)NC(C(=O)O)c1ccccc1` (stereo not given in full) were, in that order, 1040 nM, above 100000 nM and above 96.
The like results for `CC(C)[C@H](NC(=O)OC(C)(C)C)C(=O)N1CCC[C@H]1C(=O)NC(Cc1ccccc1)C(=O)C(F)(F)C(=O)NCCc1ccccc1` (stereo not given in full) were, in that order, 18.3 nM, 2040 nM and 111.
The corresponding values for `CC(C)[C@H](NS(=O)(=O)c1ccccc1)C(=O)N1CCC[C@H]1C(=O)NC(Cc1ccccc1)C(=O)C(F)(F)C(=O)Nc1cccc(C(=O)O)c1` (stereo not given in full) are 6.3 nM, 554 nM and 88.
For `CC(C)[C@H](NC(=O)OC(C)(C)C)C(=O)N1CCC[C@H]1C(=O)NC(Cc1ccccc1)C(=O)C(F)(F)C(=O)NCc1ccccc1` (mixture of isomers; form 1) [listing 1 of 2 here], in the experiment listed under Bos taurus, the Ratio was 23.
Turning to `CC(C)[C@H](NC(=O)OC(C)(C)C)C(=O)N1CCC[C@H]1C(=O)NC(Cc1ccccc1)C(=O)C(F)(F)C(=O)Nc1ccc(C(=O)O)cc1` (stereo not given in full), the inhibition constant Ki amounted to 6.8 nM at Chymase and 200 nM on Chymotrypsinogen A. In addition, the Ratio in the experiment filed under Bos taurus was found to be 29.
The corresponding values for `CC(C)[C@H](NS(C)(=O)=O)C(=O)N1CCC[C@H]1C(=O)NC(Cc1ccccc1)C(=O)C(F)(F)C(=O)Nc1cccc(C(=O)O)c1` (stereo not given in full) are 16.5 nM, 207 nM and 13.
As to `CC(C)[C@H](NC(=O)OC(C)(C)C)C(=O)N1CCC[C@H]1C(=O)NC(Cc1ccccc1)C(=O)C(F)(F)C(=O)NCc1ccccc1` (mixture of isomers; form 1) [listing 2 of 2 here], the Ki at Chymase amounted to 7.4 nM; at Chymotrypsinogen A, 172 nM.
The like results for `CC(C)[C@H](NC(=O)OC(C)(C)C)C(=O)N1CCC[C@H]1C(=O)NC(Cc1ccccc1)C(=O)C(F)(F)C(=O)Nc1cccc(C(=O)O)c1` (stereo not given in full) were, in that order, 5.6 nM and 364 nM.
For `CC(C)[C@H](NC(=O)OC(C)(C)C)C(=O)N1CCC[C@H]1C(=O)NC(Cc1ccccc1)C(=O)C(F)(F)C(=O)Nc1ccccc1C(=O)O` (stereo not given in full), the Ki at Chymase is 3620 nM; on Chymotrypsinogen A it was above 100000 nM. Moreover, the Ratio in the experiment filed under Bos taurus was above 28.
The corresponding values for `CC(C)[C@H](NC(=O)OC(C)(C)C)C(=O)N1CCC[C@H]1C(=O)NC(Cc1ccccc1)C(=O)C(F)(F)F` (stereo partly drawn) (Boc-Val-Pro-[ξF]-CF3) are 55.8 nM, 113 nM and 2.
The like results for `CC(C)[C@H](NC(=O)OC(C)(C)C)C(=O)N1CCC[C@H]1C(=O)NC(Cc1ccccc1)C(=O)C(F)(F)C(=O)NC(Cc1ccccc1)C(=O)O` (stereo not given in full) were, in that order, 30.1 nM, 1700 nM and 57.
The like results for `COC(=O)CNC(=O)C(F)(F)C(=O)C(Cc1ccccc1)NC(=O)[C@@H]1CCCN1C(=O)[C@@H](NC(=O)OC(C)(C)C)C(C)C` (stereo not given in full) were, in that order, 6.5 nM, 2510 nM and 387.
For the compound `CC(C)[C@H](NC(=O)OC(C)(C)C)C(=O)N1CCC[C@H]1C(=O)NC(Cc1ccccc1)C(=O)C(F)(F)C(=O)Nc1ccccc1` (stereo not given in full), the Ki on Chymase came to 16.3 nM; on Chymotrypsinogen A, 70 nM. In addition, the Ratio in the experiment listed under Bos taurus is 4.
On to `CC(C)[C@H](NC(=O)OC(C)(C)C)C(=O)N1CCC[C@H]1C(=O)NC(Cc1ccccc1)C(=O)C(F)(F)C(=O)N[C@@H](Cc1ccccc1)C(=O)O` (stereo not given in full), for which the Ki is 513 nM on Chymase and 77400 nM on Chymotrypsinogen A. For the same compound, the Ratio in the experiment listed under Bos taurus came out at 151.
Turning to `CNC(=O)C(F)(F)C(=O)C(Cc1ccccc1)NC(=O)[C@@H]1CCCN1C(=O)[C@@H](NC(=O)OC(C)(C)C)C(C)C` (stereo not given in full), the inhibitory constant (Ki) amounted to 28.7 nM on Chymase and 1070 nM at Chymotrypsinogen A. For the same compound, in the experiment filed under Bos taurus, the Ratio stood at 37.
